ChEMBL document CHEMBL5252514, “Conopeptide-Derived κ-Opioid Agonists (Conorphins): Potent, Selective, and Metabolic Stable Dynorphin A Mimetics with Antinociceptive Properties” (J Med Chem, 2016)
Activity calls are given as the source filed them. The calls are words filed in the database; no cut-off is given here. Where a SMILES comes first, the peptide text is derived from it.

Tests used:
[1] = target: T1, Kappa-type opioid receptor (Homo sapiens, UniProt P41145); experiment: Displacement of [3H]U69593 from human kappa opioid receptor expressed in CHO-K1 cells incubated for 1 hr by 1450 microbeta scintillation counter analysis; assay type: cell-based
T1 sequence (P41145 whole entry): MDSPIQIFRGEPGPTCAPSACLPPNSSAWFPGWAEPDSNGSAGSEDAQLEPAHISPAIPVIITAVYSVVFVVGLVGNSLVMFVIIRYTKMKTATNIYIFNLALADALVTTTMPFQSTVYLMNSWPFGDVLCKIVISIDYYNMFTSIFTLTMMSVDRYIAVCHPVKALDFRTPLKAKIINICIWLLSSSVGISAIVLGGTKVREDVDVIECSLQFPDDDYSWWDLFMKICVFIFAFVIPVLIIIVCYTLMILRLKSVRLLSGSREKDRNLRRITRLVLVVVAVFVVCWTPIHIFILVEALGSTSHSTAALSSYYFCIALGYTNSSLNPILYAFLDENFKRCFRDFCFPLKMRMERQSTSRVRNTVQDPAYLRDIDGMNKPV
Summary of the method: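 Membranes from transiently KOR-transfected CHO-K1 cells (~2 µg/well) used in SPA with 3H-U69,593 (1 nM). Competitor ranged 1 pM–10 µM in 50 mM Tris-HCl pH 7.4, 5 mM MgCl2, 0.1% BSA. Incubated 1 h at room temperature with shaking. Nonspecific binding defined with 10 µM dynorphin A. Sigmoidal dose-response fit; at least three independent experiments in triplicate.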

Homo sapiens [2] = species: Homo sapiens; experiment: Selectivity ratio, ratio of Ki for human KOR to Ki for human NOP
Homo sapiens [3] = species: Homo sapiens; experiment: Selectivity ratio, ratio of Ki for human KOR to Ki for human DOR
Homo sapiens [4] = species: Homo sapiens; experiment: Selectivity ratio, ratio of Ki for human KOR to Ki for human MOR
[5] = Metabolic stability in Wistar rat plasma assessed as compound remaining measured after 24 hrs by HPLC analysis; assay type: ADME, cell-free; conditions: read-out: Stability
Summary of the method: (§1)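 Peptide at 1 mg/mL in sterile PBS pH 7.4 was mixed 1:1 with thawed, centrifuged Wistar rat plasma supernatant and incubated at 37°C in triplicate. Samples at 0, 1, 2, 3, 4, 6 and 24 h were quenched with acetonitrile and then 2% TFA/water, and analysed by HPLC with inline electrospray MS.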

[6] = target: T1, Kappa-type opioid receptor; experiment: Agonist activity at human kappa opioid receptor expressed in CHO-K1 cells assessed as ERK phosphorylation incubated for 2 hrs by Alphascreen surefire method; assay type: cell-based
Summary of the method: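 CHO-K1 cells transiently transfected with KOR plasmid, harvested 24 h later, plated at 50,000 cells/well and settled 24 h, then serum-starved 12 h. Ligands in serum-free medium applied 10 min at room temperature. Lysates read by AlphaScreen SureFire phospho-ERK1/2 after 2 h at 37 °C. Curves fitted by sigmoidal dose-response.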

[7] = target: T1, Kappa-type opioid receptor; experiment: Agonist activity at human kappa opioid receptor expressed in CHO-K1 cells assessed as inhibition of forskolin-stimulated cAMP production incubated for 30 mins by LANCE cAMP assay; assay type: cell-based
Summary of the method: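 Transiently KOR-transfected CHO-K1 cells taken 24 h post-transfection, 3,000 cells/well in HBSS stimulation buffer (0.1% BSA, 0.5 mM IBMX, 5 mM HEPES, pH 7.4). Forskolin (1 µM final) and ligand added, then 30 min at RT. LANCE Eu-cAMP tracer/anti-cAMP TR-FRET read after 1 h at RT. Sigmoidal dose-response fit.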

[8] = Metabolic stability in Wistar rat plasma assessed as UrrQ[CHA][PEN]C formation by measuring relative abundance measuring after 3600 mins by HPLC analysis relative to control; assay type: ADME, cell-free; conditions: 60 h
[9] = Metabolic stability in Wistar rat plasma assessed as BzPrrQ[CHA][PEN]C formation by measuring relative abundance measuring after 3600 mins by HPLC analysis relative to control; assay type: ADME, cell-free; conditions: 60 h
[10] = Metabolic stability in Wistar rat plasma assessed as half life by HPLC analysis; assay type: ADME, cell-free; summary of the method: as §1
[11] = Metabolic stability in Wistar rat plasma assessed as UrrQ[CHA] formation by measuring relative abundance measuring after 120 mins by HPLC analysis relative to control; assay type: ADME, cell-free; conditions: 2 h; summary of the method: as §1
[12] = Metabolic stability in Wistar rat plasma assessed as UrrQ[CHA]CC formation by measuring relative abundance measuring after 120 mins by HPLC analysis relative to control; assay type: ADME, cell-free; conditions: 2 h; summary of the method: as §1
[13] = Metabolic stability in Wistar rat plasma assessed as BzPrrQ[CHA]CC formation by measuring relative abundance measuring after 360 mins by HPLC analysis relative to control; assay type: ADME, cell-free; conditions: 6 h; summary of the method: as §1
Mus musculus [14] = experiment: Antinociceptive activity against C57BL/6 mouse model of TNBS induced chronic visceral hypersensitivity assessed as inhibition of colonic nociceptor mechanosensitivity at 1000 nM, administered topically on colon mucosal surface for 28 days; assay type: functional, organism-based; conditions: time 28.0 day
Summary of the method: (§2)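 Ex vivo single-unit extracellular recording of splanchnic colonic afferents from healthy C57BL/6 mice or CVH mice (28 days after TNBS, inflammation resolved). Baseline mechanosensitivity was measured with a 2 g von Frey probe applied 3 s to the receptive field, repeated 3–4 times 10 s apart. KOR agonist was applied to the mucosal surface for 5 min per concentration inside a small metal ring, then mechanosensitivity was re-tested.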

Mus musculus [15] = experiment: Antinociceptive activity against C57BL/6 mouse model of TNBS induced chronic visceral hypersensitivity assessed as inhibition of colonic nociceptor mechanosensitivity at 1000 nM, administered topically on colon mucosal surface for 28 days in presence of norbinaltorphimine; assay type: functional, organism-based; conditions: time 28.0 day; summary of the method: as §2
Mus musculus [16] = experiment: Antinociceptive activity against C57BL/6 mouse assessed as inhibition of colonic nociceptor mechanosensitivity at 1 to 1000 nM, administered topically on colon mucosal surface for 28 days; assay type: functional, organism-based; conditions: dose 1-1000 nM, time 28.0 day; summary of the method: as §2
[17] = Metabolic stability in Wistar rat plasma assessed as URR formation by measuring relative abundance measuring after 60 mins by HPLC analysis relative to control; assay type: ADME, cell-free; conditions: 1 h; summary of the method: as §1
[18] = Metabolic stability in Wistar rat plasma assessed as Q[CHA]CC formation by measuring relative abundance measuring after 60 mins by HPLC analysis relative to control; assay type: ADME, cell-free; conditions: 1 h; summary of the method: as §1
[19] = Metabolic stability in Wistar rat plasma assessed as URRQ[CHA] formation by measuring relative abundance measuring after 60 mins by HPLC analysis relative to control; assay type: ADME, cell-free; conditions: 1 h; summary of the method: as §1

Structure (SMILES)	Ki [1] [nM]	Ratio Ki (Homo sapiens [2])	Ratio Ki (Homo sapiens [3])	Ratio Ki (Homo sapiens [4])	remaining at 24 h [5] [%]	EC50 [6] [nM]	EC50 [7] [nM]	Activity [8]	Activity [9]	half-life [10] [h]	Activity [11]	Activity [12]	Activity [13]	inhibition (Mus musculus [14])	inhibition (Mus musculus [15])	inhibition (Mus musculus [16])	Activity [17]	Activity [18]	Activity [19]
CC1(C)SSC[C@@H](C(N)=O)NC(=O)[C@H]1NC(=O)[C@H](CC1CCCCC1)NC(=O)[C@H](CCC(N)=O)NC(=O)[C@@H](CCCNC(=N)N)NC(=O)[C@@H](CCCNC(=N)N)NC(=O)[C@@H]1CCC(=O)N1	1.3	> 25000	> 1200	> 39000	100	450	10.5	1											
CC1(C)SSC[C@@H](C(N)=O)NC(=O)[C@H]1NC(=O)[C@H](CC1CCCCC1)NC(=O)[C@H](CCC(N)=O)NC(=O)[C@@H](CCCNC(=N)N)NC(=O)[C@@H](CCCNC(=N)N)NC(=O)[C@@H]1CCCN1C(=O)c1ccccc1	1140				95				1										
N=C(N)NCCC[C@@H](NC(=O)[C@@H]1CCC(=O)N1)C(=O)N[C@H](CCCNC(=N)N)C(=O)N[C@@H](CCC(N)=O)C(=O)N[C@@H](CC1CCCCC1)C(=O)N[C@H]1CSSC[C@@H](C(N)=O)NC1=O	3.9	> 10000	> 10000	> 10000		1100	12.6			6	0.1	1							
N=C(N)NCCC[C@@H](NC(=O)[C@@H](CCCNC(=N)N)NC(=O)[C@@H]1CCCN1C(=O)c1ccccc1)C(=O)N[C@@H](CCC(N)=O)C(=O)N[C@@H](CC1CCCCC1)C(=O)N[C@H]1CSSC[C@@H](C(N)=O)NC1=O	0.25	> 45000	> 250000	> 250000		0.36	0.41			4			1	Dose-Dependent Effect	inactive	inactive			
N=C(N)NCCC[C@H](NC(=O)[C@@H]1CCC(=O)N1)C(=O)N[C@@H](CCCNC(=N)N)C(=O)N[C@@H](CCC(N)=O)C(=O)N[C@@H](CC1CCCCC1)C(=O)N[C@H]1CSSC[C@@H](C(N)=O)NC1=O	6.7	> 10000	> 10000	> 10000		1580	15.2			1.5							0.01	0.01	0.1
CC[C@H](C)[C@H](NC(=O)[C@H](CCC(N)=O)NC(=O)[C@H](CCCNC(=N)N)NC(=O)[C@H](CCCNC(=N)N)NC(=O)[C@@H]1CSSC[C@H](NC(=O)[C@@H](N)CC(N)=O)C(=O)N1)C(=O)N[C@H]1CSSC[C@@H](C(N)=O)NC1=O (HELM PEPTIDE1{N.C.C.R.R.Q.I.C.C.[am]}$PEPTIDE1,PEPTIDE1,2:R3-3:R3|PEPTIDE1,PEPTIDE1,8:R3-9:R3$$$V2.0)	80	> 630	> 630	> 630		9850	9450			0.25									
